Measured values: ChEMBL document CHEMBL4138245, “Design and synthesis of novel quinacrine-[1,3]-thiazinan-4-one hybrids for their anti-breast cancer activity” (Eur J Med Chem, 2018)
Activity calls are given as the source filed them. No cut-off for these calls is given here.

How the values were obtained:
MDA-MB-231 [1] = experiment: Antiproliferative activity against human MDA-MB-231 cells after 48 hrs by SRB assay; type: functional, cell-based; details: MDA-MB-231, 48 h
How it was run: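 SRB assay: 5,000-10,000 cells/well plated, 24 h at 37 °C/5% CO2 before drug; seven concentrations from 100 μM down (two- to ten-fold serial dilutions, DMSO ≤0.1% final) for 48 h; TCA fixation (10% final, 60 min, 4 °C), 0.4% SRB in 1% acetic acid, solubilized in 10 mM Tris base, absorbance 515-564 nm; growth = (Ti−Tz)/(C−Tz)×100; IC50 from sigmoidal variable-slope fit; triplicates, ≥2 independent experiments.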

NCI-H1975 = experiment: Antiproliferative activity against human NCI-H1975 cells assessed as compound concentration required to show complete inhibition of cell viability up to 96 hrs by SRB assay; type: functional
MCF-10A [2] = experiment: Antiproliferative activity against human MCF10A cells assessed as compound concentration required to show complete inhibition of cell viability up to 96 hrs by SRB assay; type: cell-based
184B5 [3] = experiment: Antiproliferative activity against human 184B5 cells assessed as compound concentration required to show complete inhibition of cell viability up to 96 hrs by SRB assay; type: cell-based; details: 184b5, 96 h
MCF-10A [4] = experiment: Antiproliferative activity against human MCF10A cells at 1 to 2 uM up to 96 hrs by SRB assay; type: cell-based
MDA-MB-231 [5] = experiment: Cell cycle arrest in human MDA-MB-231 cells assessed as accumulation at S phase at 2 uM after 48 hrs by propidium iodide staining based flow cytometry; type: functional
How it was run: (§1)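 MCF7, MDA-MB231 and non-cancer 184B5 breast cells exposed to 2 μM for 48 h, then cell-cycle analysis by flow cytometry; duplicates, repeated three times.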

MDA-MB-231 [6] = experiment: Cell cycle arrest in human MDA-MB-231 cells assessed as accumulation at sub-G1 phase at 2 uM after 48 hrs by propidium iodide staining based flow cytometry; type: functional; how it was run: as §1
184B5 [7] = experiment: Cell cycle arrest in human 184B5 cells at 2 uM after 48 hrs by propidium iodide staining based flow cytometry; details: 184b5, 48 h; how it was run: as §1
MCF7 [8] = experiment: Cell cycle arrest in human MCF7 cells assessed as DNA content at 2 uM after 6 hrs by BrdU incorporation assay (reference value: 31.6%); type: functional
MCF7 [9] = experiment: Cell cycle arrest in human MCF7 cells assessed as DNA content at 2 uM after 12 hrs by BrdU incorporation assay (reference value: 20.7%); type: functional
MCF7 [10] = experiment: Inhibition of DNA replication in human MCF7 cells assessed as EdU incorporation at 2 uM pretreated for 48 hrs followed by EdU addition at final 45 mins of 48 hrs incubation time (reference value: 45 to 63%); type: functional; design: scale not given: the % may be the effect or the level left
MCF7 [11] = experiment: Upregulation of Cyclin-E protein expression in human MCF7 cells at 2 uM after 12 to 24 hrs by Western blot method; type: functional, cell-based
MCF7 [12] = experiment: Induction of DNA damage in human MCF7 cells assessed as increase in gammaH2Ax level at 2 uM after 24 to 48 hrs by Western blot method; type: functional, cell-based
[13] = target: T1, Serine/threonine-protein kinase Chk1 (Homo sapiens) (UniProt O14757); experiment: Induction of CHK1 phosphorylation at S298 residue in human MCF7 cells at 2 uM after 12 to 48 hrs by Western blot method; type: cell-based
T1 sequence (whole entry): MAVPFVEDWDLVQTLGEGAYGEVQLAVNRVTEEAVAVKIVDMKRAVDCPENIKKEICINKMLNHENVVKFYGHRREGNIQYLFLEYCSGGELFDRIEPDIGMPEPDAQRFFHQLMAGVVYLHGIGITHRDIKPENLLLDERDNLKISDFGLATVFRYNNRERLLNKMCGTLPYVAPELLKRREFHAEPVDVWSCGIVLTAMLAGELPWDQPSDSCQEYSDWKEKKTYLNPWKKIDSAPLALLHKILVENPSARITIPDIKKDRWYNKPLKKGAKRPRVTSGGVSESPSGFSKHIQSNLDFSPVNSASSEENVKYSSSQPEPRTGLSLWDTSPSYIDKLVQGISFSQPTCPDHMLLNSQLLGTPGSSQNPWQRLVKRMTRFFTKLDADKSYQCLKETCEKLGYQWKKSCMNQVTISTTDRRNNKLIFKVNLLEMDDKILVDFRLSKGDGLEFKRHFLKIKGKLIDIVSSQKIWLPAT

[14] = target: Serine/threonine-protein kinase Chk2 (Homo sapiens) (UniProt O96017); experiment: Induction of CHK2 phosphorylation at T68 residue in human MCF7 cells at 2 uM after 12 to 48 hrs by Western blot method; type: cell-based
[15] = target: Serine/threonine-protein kinase mTOR (Homo sapiens) (UniProt P42345); experiment: Inhibition of mTOR pathway in human MCF7 cells assessed as reduction in S6K phosphorylation at Thr389 residue at 2 uM after 6 hrs by Western blot method; type: cell-based
[16] = Selectivity index, ratio of compound concentration for cell killing activity in human MCF10A cells to compound concentration for cell killing activity in human CAMA1 cells; type: toxicity, cell-based; details: MCF10A cells versus CAMA1 cells, read-out: Selectivity Index
[17] = Selectivity index, ratio of compound concentration for cell killing activity in human MCF10A cells to compound concentration for cell killing activity in human MDA-MB-231 cells; type: toxicity, cell-based; details: MCF10A cells versus MDA-MB-231 cells, read-out: Selectivity Index
[18] = Selectivity index, ratio of compound concentration for cell killing activity in human MCF10A cells to compound concentration for cell killing activity in human MDA-MB-468 cells; type: toxicity, cell-based; details: MCF10A cells versus MDA-MB-468 cells, read-out: Selectivity Index
[19] = Selectivity index, ratio of compound concentration for cell killing activity in human MCF10A cells to compound concentration for cell killing activity in human PC3 cells; type: toxicity, cell-based; details: MCF10A cells versus PC3 cells, read-out: Selectivity Index
[20] = Selectivity index, ratio of compound concentration for cell killing activity in human MCF10A cells to compound concentration for cell killing activity in human A549 cells; type: toxicity, cell-based; details: MCF10A cells versus A549 cells, read-out: Selectivity Index
[21] = Selectivity index, ratio of compound concentration for cell killing activity in human MCF10A cells to compound concentration for cell killing activity in human NCI-H1975 cells; type: toxicity, cell-based; details: MCF10A cells versus NCI-H1975 cells, read-out: Selectivity Index
[22] = Selectivity index, ratio of compound concentration for cell killing activity in human 184B5 cells to compound concentration for cell killing activity in human MDA-MB-453 cells; type: toxicity, cell-based; details: 184B5 cells versus MDA-MB-453 cells, read-out: Selectivity Index
[23] = Selectivity index, ratio of compound concentration for cell killing activity in human 184B5 cells to compound concentration for cell killing activity in human MDA-MB-468 cells; type: toxicity, cell-based; details: 184B5 cells versus MDA-MB-468 cells, read-out: Selectivity Index
[24] = Selectivity index, ratio of compound concentration for cell killing activity in human 184B5 cells to compound concentration for cell killing activity in human LNCAP cells; type: toxicity, cell-based; details: 184B5 cells versus LNCAP cells, read-out: Selectivity Index
[25] = Selectivity index, ratio of compound concentration for cell killing activity in human 184B5 cells to compound concentration for cell killing activity in human A549 cells; type: toxicity, cell-based; details: 184B5 cells versus A549 cells, read-out: Selectivity Index

Sequence of Serine/threonine-protein kinase Chk2 (Homo sapiens) (O96017 whole entry): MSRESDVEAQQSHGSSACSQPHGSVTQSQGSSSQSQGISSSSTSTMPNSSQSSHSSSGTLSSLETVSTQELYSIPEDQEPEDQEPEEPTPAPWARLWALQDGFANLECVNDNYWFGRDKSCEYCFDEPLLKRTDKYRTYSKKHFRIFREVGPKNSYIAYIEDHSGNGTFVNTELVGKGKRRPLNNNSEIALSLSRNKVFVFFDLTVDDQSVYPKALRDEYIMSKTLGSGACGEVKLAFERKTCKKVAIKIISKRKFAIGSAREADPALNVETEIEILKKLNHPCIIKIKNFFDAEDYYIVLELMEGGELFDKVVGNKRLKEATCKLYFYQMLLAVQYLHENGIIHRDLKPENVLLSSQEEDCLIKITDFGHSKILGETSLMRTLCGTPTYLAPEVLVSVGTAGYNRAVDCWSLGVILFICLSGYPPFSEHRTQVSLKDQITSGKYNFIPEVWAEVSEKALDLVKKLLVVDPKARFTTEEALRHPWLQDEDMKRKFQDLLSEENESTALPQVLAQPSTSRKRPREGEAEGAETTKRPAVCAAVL

In the case of `COc1ccc2nc3cc(Cl)ccc3c(NCCCN3C(=O)CCSC3c3cccs3)c2c1` (stereo unspecified), the IC50 (MDA-MB-231 [1]) is reported as 2800 nM, the Activity (NCI-H1975) is reported as 2 µM and the Activity (MCF-10A [2]) is reported as > 6 µM. The Activity (184B5 [3]) was 6 µM, the Activity (MCF-10A [4]) was “Non-Toxic” and the Activity (MDA-MB-231 [5]) was “Active”. For the same compound, the Activity (MDA-MB-231 [6]) was “Active”, the Activity (184B5 [7]) was “Non-Toxic” and the Activity (MCF7 [8]) was 3.7%. For the same compound, the Activity (MCF7 [9]) was 8.7%, the Activity (MCF7 [10]) was 5% and the Activity (MCF7 [11]) was “Active”. The Activity (MCF7 [12]) was “inactive”, the Activity [13] was “inactive” and the Activity [14] was “inactive”. The inhibition [15] was “inactive”, the selectivity ratio [16] was 3 to 6 and the selectivity ratio [17] was 3 to 6. It also gave a selectivity ratio [18] of 3 to 6, a selectivity ratio [19] of 3 to 6 and a selectivity ratio [20] of 3 to 6. The selectivity ratio [21] was 3 to 6, the selectivity ratio [22] was 3 to 6 and the selectivity ratio [23] was 3 to 6. The selectivity ratio [24] was 3 to 6 and the selectivity ratio [25] was 3 to 6.
